Compounds with a hit are over-represented: about 2.4% of the library has one in this group of screens.
Scp-1 inhibitor – Scp-1 (human) phosphatase inhibition; Q9GZU7; Recombinant Scp1, phosphopeptide, malachite green phosphate absorbance; inhibition, % at 20 µM; 0.88% of 340,000 active; AID 493091;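 active means inhibition above about 50% at 20 µM, limit read from the data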
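Test system: SCP-1 catalytic domain; Buffer or medium: Acidic Tris acetate buffer with magnesium and detergent; Also added: Phosphorylated 17-residue peptide substrate; Compound: single 20 µM dose, 1% DMSO; Schedule: enzyme reaction 45 min at room temperature, colour 5 min, stabilisation 30 min; Signal: Phosphate-binding colour reagent, absorbance read at 630 nm.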
LMPTP inh – blocks human LMPTP phosphatase | 0.22% of 360,000 active | inhibition, % at 20 µM | recombinant LMPTP-A, OMFP fluorogenic substrate, fluorescence intensity | P24666 | AID 651560;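 active means compounds that cut the enzyme signal by at least half of the control window in the single-dose screen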
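test system = LMPTP-A | amount = 0.625 nM LMPTP-A final | reagent = fluorogenic phosphatase substrate OMFP at 400 µM final | incubation = 50 min at room temperature | benchmarks = no-enzyme low control, uninhibited high control | medium = Bis-Tris pH 6.0, DTT, detergent | signal = fluorescence intensity of OMFP turnover product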
STEP block – STEP (human) phosphatase inhibition; P54829; inhibition, % at 20 µM; recombinant STEP, OMFP fluorogenic substrate, fluorescence; 0.25% of 360,000 active;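 active means inhibition at 20 µM, scaled per plate between control wells, above about 37%, limit read from the data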
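Measure: Control-normalized % inhibition with plate pattern correction | Test system: STEP phosphatase, cell-free reaction | Medium: pH 6.0 Bis-Tris with DTT and Tween 20 | Technique: Fluorescence, 480/540 nm | Times: Reaction 20 min, ambient temperature | Doses: Single compound dose of 20 µM, 1% DMSO final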
DNMT1 inh – DNMT1 (human) enzyme inhibition; DNMT1 molecular beacon, Hinp1I cleavage, fluorescence; inhibition (reported as % activation of signal), % at 10 µM; 0.83% of 360,000 active; AID 588458; in the data active means inhibition above about 50%
NadD inh – NadD (S. aureus) enzyme inhibition. AID 602399. 0.78% of 360,000 active. inhibition, % at 20 µM. purified NadD enzyme, colorimetric absorbance read-out; in the data active means inhibition above about 26%
SUMO1-SIM PPI – alters human SUMO1 binding to SIM partners; SUMO1 binding to a labelled peptide, TR-FRET, 1 h; inhibition, % at 20 µM; 0.33% of 360,000 active; AID 602429; in the data active means inhibition above about 37%
NadD inh conf – confirmation of Staphylococcus aureus NadD inhibitors | shares compounds with NadD inh | purified S. aureus NadD, colorimetric enzyme assay | inhibition, % at 20 µM | 13% of 2,000 active; in the data active means inhibition mostly above about 42%, no sharp cut-off; inactive means mostly below about 42%
Numbers stand for hits; - = inactive; . = no result shown; ! = a repeat was not active.

SMILES	Scp-1 inhibitor	LMPTP inh	STEP block	DNMT1 inh	NadD inh	SUMO1-SIM PPI	NadD inh conf
Cc1nnc(SCC(=O)NCc2ccco2)[nH]c1=O	-	-	-	-	-	-	.
CCc1nnc(NS(=O)(=O)c2ccc(N=Cc3c(C)[nH]n(-c4ccc(Cl)cc4)c3=O)cc2)s1	-	-	-	-	30.5	-	47.2
O=C(/C=C/c1ccco1)NC(=S)Nc1cccc(-c2nc3ccccc3o2)c1	-	-	-	-	31	-	-
Cc1ccc(NC(=S)Nc2ccc3cn[nH]c3c2)cc1	-	-	-	-	-	-	.
O=C(O)c1cc(-c2cccs2)nn1-c1cccc(Cl)c1	-	-	-	-	-	-	.
CC1=C(C(=O)OC(C)C)C(c2ccc(N(C)C)cc2)C2=C(CC(C)(C)CC2=O)N1 (stereo unspecified)	-	-	-	-	-	-	.
O=C1Nc2ccccc2N(C(=O)c2ccc(-c3ccccc3)cc2)C1c1nc2ccccc2[nH]1 (stereo unspecified)	.	-	.	.	31	-	-
O=c1[nH]c(C2CCN(S(=O)(=O)/C=C/c3ccccc3)CC2)nc2c1nnn2Cc1ccc(F)cc1	-	-	-	-	35	-	-
Cc1ccc2cc3cc(C(=O)N(CC(=O)NC4CCCC4)c4cccc(C)c4C)sc3nc2c1	-	-	-	-	34	-	-
CCc1nnc(NS(=O)(=O)c2ccc(N/C=C\C(=O)c3ccc4ccccc4c3)cc2)s1	-	-	-	-	30	-	50
O=C(/C=C/c1ccco1)NC(=S)Nc1cccc([N+](=O)[O-])c1	-	-	-	-	39	-	-
O=[N+]([O-])c1ccc(Cl)c(S(=O)(=O)Nc2ccc(-c3ccc(N4CCCC4)nn3)cc2)c1	-	-	-	-	-	-	.
O=C1CNc2cc(Cl)ccc2N1	.	-	-	-	-	-	.
Cc1c(NC(=O)c2cccc(-c3cc4ccccc4oc3=O)c2)cccc1-c1nc2ncccc2o1	-	-	-	-	48	-	-
O=C(O)CC1Sc2ccccc2NC1=O (stereo unspecified)	-	-	-	-	-	-	.
CC[C@H](C)/C=C(C)/C=C/C(=O)Cc1cc(O)c(C)c(O)c1C=O	-	-	-	-	33	-	-
COc1ccc(C2Nc3ccccc3C(=O)N2Cc2ccco2)cc1CN1C(=O)c2ccccc2C1=O (stereo unspecified)	-	-	-	-	39!	-	-
Cc1ccc(Nc2nc3ccccc3nc2Nc2c(C)n(C)n(-c3ccccc3)c2=O)cc1	-	-	-	-	35	-	-
Cc1ccc2nc3c(cc2c1)CN(Cc1ccco1)C(=NCC1CCCO1)S3 (stereo unspecified)	-	-	-	-	45	-	-
CC1(C)Cc2nc3sc4c(=O)n(CC(N)=O)cnc4c3cc2CO1	-	-	-	-	-	-	.
O=C(CN1c2cccc3cccc(c23)S1(=O)=O)N1CCN(c2ccccc2)CC1	-	-	-	-	-	-	.
NC(=S)NNc1cccc2cccnc12	-	50	-	-	34	-	-
COc1cccc2sc3cc(C#Cc4ccccn4)ccc3c(=O)c12	-	-	-	-	-	-	.
CC(C)C[C@@H](CN1CCCC1CN1C(=S)NC[C@@H]1Cc1ccc(O)cc1)N1C[C@H](Cc2ccc(O)cc2)N(CCc2ccccc2)C1=S (stereo partly specified)	-	-	-	-	42	-	-
COc1ccccc1-c1noc(CCC(=O)NC2CCCC2)n1	-	-	-	-	-	-	.
SMILES	Scp-1 inhibitor	LMPTP inh	STEP block	DNMT1 inh	NadD inh	SUMO1-SIM PPI	NadD inh conf
COc1ccc(C)cc1NC(=O)CCCN1C(=O)C2CC=CCC2C1=O (stereo unspecified)	-	-	-	-	-	-	.
COc1ccc(/C(O)=C/Sc2nnc(Cc3ccccc3)o2)cc1	-	-	-	-	-	-	.
CCN1CC2=C(OC(N)=C(C#N)C2c2cccs2)/C(=C/c2cccs2)C1 (stereo unspecified)	-	-	-	-	-	-	.
O=C(/C=C/c1ccco1)Nc1ccc(N2CCCC2)cc1	-	-	-	-	36	-	-
CCOc1cc2c(cc1OCC)C(c1ccccc1OC)OC(=O)C2 (stereo unspecified)	-	-	-	-	-	-	.
O=C(Nc1ccc(-c2csc(Nc3ccccc3)n2)cc1)c1cc([N+](=O)[O-])cc(C(F)(F)F)c1	-	-	-	-	32	-	-
CCc1ccc(N(CC(=O)NCc2ccco2)C(=O)CCC(=O)Nc2ccccn2)cc1	-	-	-	-	24	-	-
COc1ccc(C(=O)NNC(=S)NC(=O)c2cc(-c3ccccc3)nc3ccccc23)cc1	-	-	-	-	49.1	-	67.7
C=CCNC(=S)N1CC2(C)CN(C(=S)NCC=C)CC(C)(C1)C2=O	-	-	-	-	-	-	.
CC(C)n1c(-c2ccc(C(C)(C)C)cc2)n[nH]c1=S	-	-	-	-	29	-	-
Oc1ccc(C[C@H]2CN([C@@H](Cc3ccccc3)CN3CCCC3CN3C(=S)NC[C@@H]3Cc3ccccc3)C(=S)N2CCc2ccccc2)cc1 (stereo partly specified)	.	-	.	.	37	-	-
CN1CCN(S(=O)(=O)c2ccc(NC(=S)NC(=O)c3ccccc3)cc2)CC1	-	-	-	-	-	-	.
COc1ccc(S(=O)(=O)N(C)C[C@@H]2OCCCC[C@H](C)Oc3ccc(NC(=O)Nc4ccc(C(F)(F)F)cc4)cc3C(=O)N([C@H](C)CO)C[C@H]2C)cc1	.	-	-	-	30	-	-
CN(c1ccc(C(=O)Nc2ccccc2C(=O)N2CCOCC2)cc1)S(C)(=O)=O	-	-	-	-	-	-	.
O=C1NC(Cc2ccc(O)cc2)c2nc3ccc(Br)cc3c(=O)n2-c2cc3ccccc3cc21 (stereo unspecified)	.	-	-	-	31.5	-	-
CC1CCN(C(=O)C2CCN(S(=O)(=O)c3ccc4c(c3)CC(C)N4C(=O)C3CC3)CC2)CC1 (stereo unspecified)	-	-	-	-	-	-	.
C[C@H](NC(N)=O)C(=O)OCC(=O)Nc1ccc(OC(F)F)cc1	-	-	-	-	-	-	.
COc1cc(/C=C/c2ccc3cccc(O)c3n2)c(Br)cc1O	.	-	-	-	28	-	-
